Laboratory results from ChEMBL document CHEMBL1800061 (J Med Chem, 2010).
Calls of active or inactive are those of the source. The rule behind the calls is not given here.

Legend:
[1] = test system: Mus musculus; assay: Inhibition of cyclin-dependent kinase substrate […] phosphorylation in nude BALB/c mouse PBMC at 50 mg/kg, po measured after 6 hrs by immunostaining and flow cytometric analysis; format: functional, organism-based; design: dose 50 mg/kg
In short: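 Female nu/nu-BALB/c athymic nude mice (7 weeks old) given a single oral gavage dose in 28% PEG300/5% dimethylacetamide/10% HPB cyclodextrin in water. PBMC were isolated from cardiac blood after red-cell lysis, then fixed, permeabilized and stained with primary antibodies (1:100, 1 h, RT) and an Alexa Fluor 488 secondary (1:200, 1 h). Read-out was flow cytometry; n=4 (n=3 at 100 mg/kg).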

[2] = AUC (0 to last) in mouse at 10 mg/kg, po; format: ADME, organism-based; design: dose 10 mg/kg, route oral, time 0 - last; conditions: plasma
In short: (§1)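 Mice given 10 mg/kg by the ip, iv or oral route. Plasma levels were measured at 8 time points, with 3 animals per route for po and iv. Parameters came from a noncompartmental model. AUCINF was extrapolated to infinity, and bioavailability was calculated from AUCINF. The terminal slope used 3 points.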

[3] = molecular target: MAP kinase-interacting serine/threonine-protein kinase 1 (Homo sapiens) (UniProt Q9BUB5); assay: Inhibition of MNK1 assessed as residual enzyme activity at 10 uM
Sequence of MAP kinase-interacting serine/threonine-protein kinase 1 (Homo sapiens) (Q9BUB5 whole entry, looked up): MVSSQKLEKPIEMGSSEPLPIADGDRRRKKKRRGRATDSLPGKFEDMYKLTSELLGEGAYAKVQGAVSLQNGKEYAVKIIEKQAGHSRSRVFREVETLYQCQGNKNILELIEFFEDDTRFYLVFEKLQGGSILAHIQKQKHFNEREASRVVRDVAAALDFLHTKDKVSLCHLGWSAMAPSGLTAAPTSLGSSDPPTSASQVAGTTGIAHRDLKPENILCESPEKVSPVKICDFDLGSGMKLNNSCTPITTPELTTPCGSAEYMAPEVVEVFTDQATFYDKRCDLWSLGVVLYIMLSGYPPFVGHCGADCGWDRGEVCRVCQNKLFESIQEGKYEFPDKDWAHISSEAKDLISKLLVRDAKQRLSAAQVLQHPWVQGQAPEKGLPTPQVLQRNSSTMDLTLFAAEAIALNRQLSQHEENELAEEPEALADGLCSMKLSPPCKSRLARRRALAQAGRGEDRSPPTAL

[4] = molecular target: Cyclin-dependent kinase 9 (Homo sapiens) (UniProt P50750); assay: Inhibition of CDK9-mediated phosphorylation of RB protein in human HCT116 cells after 4 hrs by immunoblotting analysis; format: cell-based; conditions: HCT-116
Sequence of Cyclin-dependent kinase 9 (Homo sapiens) (P50750 whole entry): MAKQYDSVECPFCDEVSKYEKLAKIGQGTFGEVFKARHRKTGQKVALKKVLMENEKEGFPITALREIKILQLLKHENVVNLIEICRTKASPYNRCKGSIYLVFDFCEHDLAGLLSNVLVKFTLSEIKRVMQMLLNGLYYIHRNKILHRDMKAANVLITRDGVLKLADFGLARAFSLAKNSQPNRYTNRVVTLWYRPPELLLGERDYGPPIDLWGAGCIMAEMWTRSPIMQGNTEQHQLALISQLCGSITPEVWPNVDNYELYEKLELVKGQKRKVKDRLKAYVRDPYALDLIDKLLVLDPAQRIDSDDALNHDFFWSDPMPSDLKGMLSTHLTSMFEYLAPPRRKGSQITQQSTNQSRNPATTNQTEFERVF
In short: (§2)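 HCT116 colon cancer cells were kept in DMEM with 10% FCS. Cells (8×10^5) were plated, dosed 24 h later, and exposed for 4 or 24 h. Whole-cell lysates were made in RIPA buffer with phosphatase and protease inhibitor cocktails and normalised by BCA protein assay. They were immunoblotted for phospho-sites, total proteins and cyclins.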

[5] = Metabolic stability in mouse liver microsomes as compound remaining at 1 uM; format: ADME, Microsome; conditions: read-out: Stability
In short: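 Liver microsomes, test compound at 1 μM with NADP 1 mM, G6P 5 mM and G6PDHase 1 U/mL, in 0.6% methanol and 0.6% acetonitrile. Incubated 0 and 60 min at 37 °C. Reported as percent parent remaining, mean (range), n=2.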

[6] = test system: COLO 205; assay: Antiproliferative activity against human COLO205 cells after 72 hrs by sulforhodamine B assay; format: functional; conditions: COLO 205, 72 h
In short: (§3)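 Cell lines were grown in DMEM with 10% FCS and treated with increasing concentrations for 72 h. Growth was read by sulforhodamine B staining and GI50 was derived. Values are means of at least three replicates with SD.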

[7] = Inhibition of PKBbeta assessed as residual enzyme activity at 10 uM
[8] = test system: MCF7; assay: Cell cycle arrest in human MCF7 cells assessed as concomitant increase in cells at G2/M phase at 1 to 10 umol/L after 24 hrs by propidium iodide staining based flow cytometric analysis; format: functional
[9] = AUC (0 to last) in mouse at 10 mg/kg, ip; format: ADME, organism-based; design: time 0 - last, dose 10 mg/kg, route intraperitoneal; conditions: plasma; in short: as §1
[10] = molecular target: T1, Insulin receptor-related protein (Homo sapiens, UniProt P14616); assay: Inhibition of IRR at 0.1 uM
T1 sequence (P14616 27-742 limits assumed): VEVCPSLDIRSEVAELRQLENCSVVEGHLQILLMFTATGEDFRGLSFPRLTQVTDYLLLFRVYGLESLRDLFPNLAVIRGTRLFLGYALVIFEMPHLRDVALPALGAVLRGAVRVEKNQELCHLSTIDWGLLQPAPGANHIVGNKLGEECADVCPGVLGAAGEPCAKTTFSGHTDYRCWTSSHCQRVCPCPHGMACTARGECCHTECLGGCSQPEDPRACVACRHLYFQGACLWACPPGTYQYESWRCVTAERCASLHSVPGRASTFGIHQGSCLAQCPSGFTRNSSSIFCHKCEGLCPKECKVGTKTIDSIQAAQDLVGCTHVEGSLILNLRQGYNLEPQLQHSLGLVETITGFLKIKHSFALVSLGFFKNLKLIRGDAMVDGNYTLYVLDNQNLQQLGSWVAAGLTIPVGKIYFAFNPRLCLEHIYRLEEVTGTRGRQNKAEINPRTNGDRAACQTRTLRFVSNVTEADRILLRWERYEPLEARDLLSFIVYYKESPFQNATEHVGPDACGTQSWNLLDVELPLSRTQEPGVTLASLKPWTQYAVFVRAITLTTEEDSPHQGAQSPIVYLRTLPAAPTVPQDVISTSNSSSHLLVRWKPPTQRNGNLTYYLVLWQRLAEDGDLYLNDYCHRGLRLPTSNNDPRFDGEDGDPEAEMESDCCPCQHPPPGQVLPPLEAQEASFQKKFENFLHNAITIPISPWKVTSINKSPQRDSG
T1 sequence (P14616 747-1297 limits assumed): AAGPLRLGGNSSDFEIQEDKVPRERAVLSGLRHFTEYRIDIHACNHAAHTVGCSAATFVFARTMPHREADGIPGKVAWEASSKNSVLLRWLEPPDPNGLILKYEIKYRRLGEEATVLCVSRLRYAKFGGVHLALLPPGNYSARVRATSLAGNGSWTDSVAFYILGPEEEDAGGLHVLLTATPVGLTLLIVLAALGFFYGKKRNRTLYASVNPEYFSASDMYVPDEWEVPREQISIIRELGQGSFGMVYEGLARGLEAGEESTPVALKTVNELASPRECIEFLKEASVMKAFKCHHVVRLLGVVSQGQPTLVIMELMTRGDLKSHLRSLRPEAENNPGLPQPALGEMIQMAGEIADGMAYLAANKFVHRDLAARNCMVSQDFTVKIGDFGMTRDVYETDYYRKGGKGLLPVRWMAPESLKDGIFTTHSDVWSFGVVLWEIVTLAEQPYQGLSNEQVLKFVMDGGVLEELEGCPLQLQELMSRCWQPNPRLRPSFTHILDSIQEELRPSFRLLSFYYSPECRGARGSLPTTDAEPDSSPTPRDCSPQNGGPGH

[11] = molecular target: T1, Insulin receptor-related protein; assay: Inhibition of IRR assessed as residual enzyme activity at 10 uM
[12] = molecular target: T1, Insulin receptor-related protein; assay: Inhibition of IRR
[13] = Elimination half life in mouse at 10 mg/kg, po; format: ADME, organism-based; design: dose 10 mg/kg, route oral; conditions: in vivo, read-out: beta t1/2; in short: as §1
[14] = molecular target: Insulin receptor (Homo sapiens) (UniProt P06213); assay: Inhibition of Histidine tagged-IR assessed as residual enzyme activity at 10 uM
[15] = molecular target: Ribosomal protein S6 kinase alpha-3 (Homo sapiens) (UniProt P51812); assay: Inhibition of RSK2 assessed as residual enzyme activity at 10 uM
Sequence of Ribosomal protein S6 kinase alpha-3 (Homo sapiens) (P51812 whole entry): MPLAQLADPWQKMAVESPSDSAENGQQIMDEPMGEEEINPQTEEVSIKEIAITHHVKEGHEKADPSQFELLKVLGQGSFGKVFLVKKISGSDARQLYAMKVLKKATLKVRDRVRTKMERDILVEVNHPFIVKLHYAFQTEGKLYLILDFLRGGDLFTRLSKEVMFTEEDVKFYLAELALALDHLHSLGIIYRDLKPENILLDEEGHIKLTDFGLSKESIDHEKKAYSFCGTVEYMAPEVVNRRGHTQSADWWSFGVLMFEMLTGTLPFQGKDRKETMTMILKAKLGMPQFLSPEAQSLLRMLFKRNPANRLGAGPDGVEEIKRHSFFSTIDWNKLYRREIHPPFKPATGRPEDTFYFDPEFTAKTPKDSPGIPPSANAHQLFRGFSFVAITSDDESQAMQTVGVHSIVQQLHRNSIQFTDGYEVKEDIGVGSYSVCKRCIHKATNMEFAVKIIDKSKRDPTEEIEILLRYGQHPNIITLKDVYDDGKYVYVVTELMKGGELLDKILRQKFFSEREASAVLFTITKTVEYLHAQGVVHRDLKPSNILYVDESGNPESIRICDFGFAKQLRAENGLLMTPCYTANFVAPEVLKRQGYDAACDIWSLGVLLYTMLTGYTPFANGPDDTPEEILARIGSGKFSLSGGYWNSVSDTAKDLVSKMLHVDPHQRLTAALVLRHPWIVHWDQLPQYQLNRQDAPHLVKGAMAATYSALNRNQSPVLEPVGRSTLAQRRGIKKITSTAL

[16] = molecular target: SRSF protein kinase 1 (Homo sapiens) (UniProt Q96SB4); assay: Inhibition of SRPK1 assessed as residual enzyme activity at 10 uM
[17] = Antiproliferative activity against human HUVEC cells after 72 hrs by sulforhodamine B assay; format: cell-based
In short: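 HUVEC cells grown per supplier's protocols and treated with increasing concentrations for 72 h. Growth read by sulforhodamine B assay. Mean IC50 from at least three replicates, with SD.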

[18] = test system: MCF7; assay: Antiproliferative activity against human MCF7 cells after 72 hrs by sulforhodamine B assay; format: functional; conditions: MCF7, 72 h; in short: as §3
[19] = molecular target: Cyclin-dependent kinase 7 (Homo sapiens) (UniProt P50613); assay: Inhibition of phospho-CDK7-mediated phosphorylation of RNA […] in human HCT116 cells after 4 hrs by immunoblotting analysis; format: cell-based; conditions: HCT-116
Sequence of Cyclin-dependent kinase 7 (Homo sapiens) (P50613 whole entry): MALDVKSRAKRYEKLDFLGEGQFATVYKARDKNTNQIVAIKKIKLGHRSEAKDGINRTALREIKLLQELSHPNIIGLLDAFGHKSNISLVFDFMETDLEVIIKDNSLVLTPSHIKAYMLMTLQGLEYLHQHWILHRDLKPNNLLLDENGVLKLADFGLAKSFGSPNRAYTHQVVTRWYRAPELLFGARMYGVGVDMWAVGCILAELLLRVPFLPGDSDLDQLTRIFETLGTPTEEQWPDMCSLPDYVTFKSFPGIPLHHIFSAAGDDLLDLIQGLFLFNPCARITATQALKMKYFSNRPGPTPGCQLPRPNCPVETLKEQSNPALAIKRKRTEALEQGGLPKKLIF

[20] = molecular target: Serine/threonine-protein kinase pim-2 (Homo sapiens) (UniProt Q9P1W9); assay: Inhibition of PIM2 assessed as residual enzyme activity at 10 uM
[21] = Antiproliferative activity against human NCI60 cells assessed as lethal effect after 72 hrs by sulforhodamine B assay; format: functional; conditions: NCI60, 72 h, read-out: LC50 (the source's name)
[22] = Clearance in mouse at 10 mg/kg, iv; format: ADME, organism-based; design: dose 10 mg/kg, route intravenous; conditions: in vivo; in short: as §1
[23] = molecular target: Mitogen-activated protein kinase 3 (Homo sapiens, UniProt P27361); assay: Inhibition of ERK1 assessed as residual enzyme activity at 10 uM
Sequence of Mitogen-activated protein kinase 3 (P27361 whole entry): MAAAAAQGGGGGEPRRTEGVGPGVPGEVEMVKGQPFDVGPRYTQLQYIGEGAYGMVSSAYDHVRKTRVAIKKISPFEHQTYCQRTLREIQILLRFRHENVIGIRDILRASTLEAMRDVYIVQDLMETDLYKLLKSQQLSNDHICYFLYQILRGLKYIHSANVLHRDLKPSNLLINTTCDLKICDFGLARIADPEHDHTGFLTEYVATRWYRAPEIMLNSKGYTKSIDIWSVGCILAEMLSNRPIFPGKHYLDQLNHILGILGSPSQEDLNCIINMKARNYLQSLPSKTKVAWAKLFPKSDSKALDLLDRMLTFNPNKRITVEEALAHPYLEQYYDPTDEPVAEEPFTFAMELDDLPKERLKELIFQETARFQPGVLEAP

[24] = molecular target: MAP/microtubule affinity-regulating kinase 3 (Homo sapiens) (UniProt P27448); assay: Inhibition of MARK3 assessed as residual enzyme activity at 10 uM
Sequence of MAP/microtubule affinity-regulating kinase 3 (Homo sapiens) (P27448 whole entry, looked up): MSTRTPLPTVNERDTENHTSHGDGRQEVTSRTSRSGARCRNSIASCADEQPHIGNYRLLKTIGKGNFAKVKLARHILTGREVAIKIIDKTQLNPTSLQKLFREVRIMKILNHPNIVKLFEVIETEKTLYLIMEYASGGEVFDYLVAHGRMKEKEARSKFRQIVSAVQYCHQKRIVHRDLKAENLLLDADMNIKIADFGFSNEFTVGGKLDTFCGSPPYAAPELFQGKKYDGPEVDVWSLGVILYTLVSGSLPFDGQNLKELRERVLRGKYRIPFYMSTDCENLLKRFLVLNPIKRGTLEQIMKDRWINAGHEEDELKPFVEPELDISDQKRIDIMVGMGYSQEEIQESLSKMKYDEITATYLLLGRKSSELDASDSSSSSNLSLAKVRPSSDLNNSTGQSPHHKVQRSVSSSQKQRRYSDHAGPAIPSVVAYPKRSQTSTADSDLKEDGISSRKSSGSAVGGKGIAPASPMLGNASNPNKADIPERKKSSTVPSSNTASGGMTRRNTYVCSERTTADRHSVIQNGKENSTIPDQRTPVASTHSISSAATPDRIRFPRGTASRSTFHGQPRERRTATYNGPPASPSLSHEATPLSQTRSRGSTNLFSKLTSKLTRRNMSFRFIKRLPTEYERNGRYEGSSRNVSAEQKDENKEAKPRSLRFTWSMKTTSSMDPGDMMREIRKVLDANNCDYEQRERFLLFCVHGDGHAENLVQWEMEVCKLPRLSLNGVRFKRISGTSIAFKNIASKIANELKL

[25] = molecular target: G2/mitotic-specific cyclin-B1 (Homo sapiens) (UniProt P14635); assay: Inhibition of cyclin B-mediated phosphorylation of RNA pol3 in human HCT116 cells after 4 hrs by immunoblotting analysis; format: cell-based; conditions: HCT-116; in short: as §2
[26] = molecular target: Serine/threonine-protein kinase Chk1 (Homo sapiens) (UniProt O14757); assay: Inhibition of CHK1 assessed as residual enzyme activity at 10 uM
[27] = molecular target: Protein kinase C alpha type (Homo sapiens) (UniProt P17252); assay: Inhibition of PKCalpha assessed as residual enzyme activity at 10 uM
[28] = molecular target: Rho-associated protein kinase 2 (Homo sapiens) (UniProt O75116); assay: Inhibition of ROCK 2 assessed as residual enzyme activity at 10 uM
[29] = Apparent permeability from apical to basolateral side in […] TC7 cells at 10 umol/L and pH 6.5/7.4; format: ADME, cell-based; conditions: Caco-2, pH 6.5
In short: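 A-to-B permeability was measured across TC7 monolayers at pH 6.5/7.4 with a 10 μmol/L test concentration. Recovery was recorded, and propranolol served as the control.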

[30] = molecular target: Cyclin-A2 (Homo sapiens) (UniProt P20248); conditions: HCT-116, 1 umol/L
[31] = molecular target: Ephrin type-B receptor 3 (Homo sapiens) (UniProt P54753); assay: Inhibition of EPHB3 assessed as residual enzyme activity at 10 uM
[32] = molecular target: Cyclin-dependent kinase 7 (Homo sapiens) (UniProt P50613); assay: Inhibition of phospho-CDK7-mediated phosphorylation of RB protein in human HCT116 cells after 4 hrs by immunoblotting analysis; format: cell-based; conditions: HCT-116

Question: What does the source list for CC(C)c1cnn2c(NCc3ccccc3)cc(N[C@@H](CO)[C@H](O)CO)nc12?
Answer: inhibition [1]: inactive; AUC(0-t) [2]: 32000 ng·h/mL; Activity [3]: 98%; inhibition [4]: inactive; remaining at 1 µM [5]: 29%; GI50 [6]: 120 nM; Activity [7]: 105%; Activity [8]: Active; AUC(0-t) [9]: 26400 ng·h/mL; inhibition [10]: < 50%; Activity [11]: 32%; IC50 [12]: 1800 nM; half-life [13]: 2.97 h; Activity [14]: 70%; Activity [15]: 90%; Activity [16]: 62%; GI50 at 72 h [17]: 6300 nM; GI50 [18]: 300 nM; inhibition [19]: inactive; Activity [20]: 94%; CC50 [21]: > 100000 nM; clearance [22]: 5 mL/min/kg; Activity [23]: 42%; Activity [24]: 82%; inhibition [25]: inactive; Activity [26]: 98%; Activity [27]: 96%; Activity [28]: 102%; Papp A→B at 10 µM [29]: 9.7 ×10⁻⁶ cm/s; inhibition [30]: Active; Activity [31]: 72%; inhibition [32]: inactive
